Results taken from ChEMBL document CHEMBL4138132, “Design, synthesis and biological evaluation of substituted aminopyridazin-3(2H)-ones as G0/G1-phase arresting agents with apoptosis-inducing activities” (Eur J Med Chem, 2017).

Assays:
[1] = Inhibition of PDE4 (unknown origin) using FAM-Cyclic-3',5'-AMP as substrate after 1 hr by fluorescence polarization assay; parameters: species or system Homo sapiens
Summary of the method: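 Each compound was tested at nine concentrations spanning 10^-8 to 10^-4 M, with rolipram as positive control. IC50 was obtained by nonlinear regression of the inhibition curves.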

K562 = test: Antiproliferative activity against human K562 cells after 48 hrs by MTT assay; type: functional; conditions: K562, 48 h
Summary of the method: (§1)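 MTT read-out after 48 h incubation. GI50 taken as the concentration giving 50% growth inhibition relative to untreated controls. Fluorouracil served as positive control.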

SH-SY5Y [2] = test: Antiproliferative activity against human SH-SY5Y cells after 48 hrs by MTT assay; type: functional; summary of the method: as §1
AGS = test: Antiproliferative activity against human AGS cells after 48 hrs by MTT assay; type: functional; summary of the method: as §1
SH-SY5Y [3] = test: Induction of apoptosis in human SH-SY5Y cells assessed as late apoptotic cells at 10 uM after 48 hrs by Annexin V-FITC/propidium iodide staining based flow cytometry (reference value: 3.68%); type: functional
Summary of the method: (§2)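 SH-SY5Y cells treated 48 h at 10 or 20 µM, then stained with Annexin V-FITC and propidium iodide and analysed by flow cytometry. Quadrants were scored as live, early apoptotic, late apoptotic and necrotic. DMSO served as control. Values are means of three independent experiments. Significance was tested versus control.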

SH-SY5Y [4] = test: Cell cycle arrest in human SH-SY5Y cells assessed as accumulation at G2/M-phase at 5 uM after 48 hrs by propidium iodide staining based flow cytometry (reference value: 12.13 +/- 0.7%); type: functional
SH-SY5Y [5] = test: Cell cycle arrest in human SH-SY5Y cells assessed as accumulation at S-phase at 20 uM after 48 hrs by propidium iodide staining based flow cytometry (reference value: 40.2 +/- 1.8%); type: functional
SH-SY5Y [6] = test: Induction of apoptosis in human SH-SY5Y cells assessed as late apoptotic cells at 20 uM after 48 hrs by Annexin V-FITC/propidium iodide staining based flow cytometry (reference value: 3.68%); type: functional; summary of the method: as §2
SH-SY5Y [7] = test: Induction of apoptosis in human SH-SY5Y cells assessed as live cells at 10 uM after 48 hrs by Annexin V-FITC/propidium iodide staining based flow cytometry (reference value: 89.95%); type: functional; summary of the method: as §2
SH-SY5Y [8] = test: Cell cycle arrest in human SH-SY5Y cells assessed as accumulation at G2/M-phase at 10 uM after 48 hrs by propidium iodide staining based flow cytometry (reference value: 12.13 +/- 0.7%); type: functional
SH-SY5Y [9] = test: Cell cycle arrest in human SH-SY5Y cells assessed as accumulation at G0/G1 phase at 10 uM after 48 hrs by propidium iodide staining based flow cytometry (reference value: 47.67 +/- 1.1%); type: functional
SH-SY5Y [10] = test: Induction of apoptosis in human SH-SY5Y cells assessed as early apoptotic cells at 20 uM after 48 hrs by Annexin V-FITC/propidium iodide staining based flow cytometry (reference value: 1.3%); type: functional; summary of the method: as §2
SH-SY5Y [11] = test: Induction of apoptosis in human SH-SY5Y cells assessed as early apoptotic cells at 10 uM after 48 hrs by Annexin V-FITC/propidium iodide staining based flow cytometry (reference value: 1.3%); type: functional; summary of the method: as §2
SH-SY5Y [12] = test: Cell cycle arrest in human SH-SY5Y cells assessed as accumulation at G0/G1 phase at 5 uM after 48 hrs by propidium iodide staining based flow cytometry (reference value: 47.67 +/- 1.1%); type: functional
SH-SY5Y [13] = test: Cell cycle arrest in human SH-SY5Y cells assessed as accumulation at S-phase at 10 uM after 48 hrs by propidium iodide staining based flow cytometry (reference value: 40.2 +/- 1.8%); type: functional
SH-SY5Y [14] = test: Induction of apoptosis in human SH-SY5Y cells assessed as necrotic cells at 10 uM after 48 hrs by Annexin V-FITC/propidium iodide staining based flow cytometry (reference value: 5.06%); type: functional; summary of the method: as §2
SH-SY5Y [15] = test: Induction of apoptosis in human SH-SY5Y cells assessed as increase in late apoptotic cells after 48 hrs by Annexin V-FITC/propidium iodide staining based flow cytometry; type: functional, cell-based; summary of the method: as §2
SH-SY5Y [16] = test: Cell cycle arrest in human SH-SY5Y cells assessed as accumulation at G0/G1 phase at 20 uM after 48 hrs by propidium iodide staining based flow cytometry (reference value: 47.67 +/- 1.1%); type: functional
SH-SY5Y [17] = test: Cell cycle arrest in human SH-SY5Y cells assessed as accumulation at G0/G1-phase after 48 hrs by propidium iodide staining based flow cytometry; type: functional
SH-SY5Y [18] = test: Induction of apoptosis in human SH-SY5Y cells assessed as live cells at 20 uM after 48 hrs by Annexin V-FITC/propidium iodide staining based flow cytometry (reference value: 89.95%); type: functional; summary of the method: as §2
SH-SY5Y [19] = test: Induction of apoptosis in human SH-SY5Y cells assessed as necrotic cells at 20 uM after 48 hrs by Annexin V-FITC/propidium iodide staining based flow cytometry (reference value: 5.06%); type: functional; summary of the method: as §2
SH-SY5Y [20] = test: Cell cycle arrest in human SH-SY5Y cells assessed as accumulation at S-phase at 5 uM after 48 hrs by propidium iodide staining based flow cytometry (reference value: 40.2 +/- 1.8%); type: functional
SH-SY5Y [21] = test: Cell cycle arrest in human SH-SY5Y cells assessed as accumulation at G2/M-phase at 20 uM after 48 hrs by propidium iodide staining based flow cytometry (reference value: 12.13 +/- 0.7%); type: functional

Structure (SMILES) | IC50 [1] [µM] | GI50 (K562) [µM] | GI50 (SH-SY5Y [2]) [µM] | GI50 (AGS) [µM] | also measured
COc1ccccc1OCCNc1ccc(=O)n(Cc2ccc(OC)c(OC3CCCC3)c2)n1 | > 100 | 28 | > 100 | > 100 | 
COc1ccc(Cn2nc(NCCOc3ccccc3OC)ccc2=O)cc1Br | 44 | > 100 | > 100 | > 100 | 
O=c1[nH]cc(F)c(=O)[nH]1 [FLUOROURACIL] |  | 18.5 | 11.9 | 24.6 | 
COc1ccccc1OCCNc1ccc(=O)n(Cc2ccc(OC)c(OCC3CC3)c2)n1 | > 100 | 16.6 | 10.5 | 45.8 | 
COc1ccccc1OCCNc1cnn(Cc2ccc(OC)c(-c3cccc(Cl)c3)c2)c(=O)c1Cl | > 100 | > 100 | > 100 | > 100 | 
COc1ccccc1OCCNc1cnn(Cc2ccc(OC(F)F)c(OC3CCCC3)c2)c(=O)c1Cl | 39.1 | > 100 | > 100 | > 100 | 
COc1ccccc1OCCNc1ccc(=O)n(Cc2ccc(OC(F)F)c(OC3CCCC3)c2)n1 | 12.2 | 9.1 | 9.3 | 23.6 | Activity (SH-SY5Y [3]): 8.05%; Activity (SH-SY5Y [4]): 10.34%; Activity (SH-SY5Y [5]): 29.58%; Activity (SH-SY5Y [6]): 18.54%; Activity (SH-SY5Y [7]): 84.34%; Activity (SH-SY5Y [8]): 7.74%; Activity (SH-SY5Y [9]): 62.1%; Activity (SH-SY5Y [10]): 8.82%; Activity (SH-SY5Y [11]): 3.12%; Activity (SH-SY5Y [12]): 53.22%; Activity (SH-SY5Y [13]): 30.16%; Activity (SH-SY5Y [14]): 4.48%; Activity (SH-SY5Y [15]): Dose-dependent effect; Activity (SH-SY5Y [16]): 63.55%; Activity (SH-SY5Y [17]): Dose-dependent effect; Activity (SH-SY5Y [18]): 64.46%; Activity (SH-SY5Y [19]): 8.18%; Activity (SH-SY5Y [20]): 36.44%; Activity (SH-SY5Y [21]): 6.87%
COc1ccccc1OCCNc1cnn(Cc2ccc(OC(F)F)c(OCC3CC3)c2)c(=O)c1Cl | > 100 | 67.6 | > 100 | > 100 | 
COc1ccccc1OCCNc1cnn(Cc2ccc(OC)c(OC3CCCC3)c2)c(=O)c1Cl | 21.5 | > 100 | 23.3 | > 100 | 
COc1ccc(Cn2nc(NCCOc3ccccc3OC)ccc2=O)cc1OC | 66.9 | > 100 | > 100 | > 100 | 
COc1ccc(Cn2ncc(NCCOc3ccccc3OC)c(Cl)c2=O)cc1OC | 73 | > 100 | 33.1 | > 100 | 
COc1ccc(C2CNC(=O)C2)cc1OC1CCCC1 (stereo not given) [ROLIPRAM] | 0.5 |  |  |  | 
COc1ccccc1OCCNc1cnn(Cc2ccc(OC)c(OCC3CC3)c2)c(=O)c1Cl | 45.2 | > 100 | 37.9 | > 100 | 
COc1ccccc1OCCNc1ccc(=O)n(Cc2ccc(OC(F)F)c(OCC3CC3)c2)n1 | 15.3 | 60.9 | 6.3 | 24.4 | Activity (SH-SY5Y [3]): 7.43%; Activity (SH-SY5Y [4]): 12.98%; Activity (SH-SY5Y [5]): 22.75%; Activity (SH-SY5Y [6]): 10.62%; Activity (SH-SY5Y [7]): 85.22%; Activity (SH-SY5Y [8]): 10.59%; Activity (SH-SY5Y [9]): 55.6%; Activity (SH-SY5Y [10]): 4.16%; Activity (SH-SY5Y [11]): 2.74%; Activity (SH-SY5Y [12]): 52.15%; Activity (SH-SY5Y [13]): 33.81%; Activity (SH-SY5Y [14]): 4.6%; Activity (SH-SY5Y [15]): Dose-dependent effect; Activity (SH-SY5Y [16]): 62.61%; Activity (SH-SY5Y [17]): Dose-dependent effect; Activity (SH-SY5Y [18]): 78.53%; Activity (SH-SY5Y [19]): 6.69%; Activity (SH-SY5Y [20]): 34.87%; Activity (SH-SY5Y [21]): 14.64%
